Results as given in ChEMBL document CHEMBL4118112, “Synthesis and Evaluation of the First Fluorescent Antagonists of the Human P2Y2 Receptor Based on AR-C118925” (J Med Chem, 2018).
Active and inactive are the calls of the source. No cut-off for these calls is given here.

How the values were obtained:
P2Y purinoceptor 2 [1] = target: T1, P2Y purinoceptor 2 (Homo sapiens, UniProt P41231); assay: (§1) Antagonist activity at human P2Y2R expressed in human 1321N1 cells assessed as inhibition of UTPgammaS-activated calcium-mobilization preincubated for 45 mins measured every 1.52 secs for 200 secs after the addition of UTPgammaS at 15 secs by fluo-4AM-based fluorescence assay; type: functional, cell-based
Procedure, shortened: (§2)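 hP2Y2R in 1321N1 astrocytoma cells. Calcium mobilization was driven by UTPγS. Single-concentration lines: compound at 10 µM, inhibition scored against the 0.1 µM UTPγS response (n=3). For the pKb line, the UTPγS concentration-response curve was run with a single antagonist concentration added, and pKb was calculated from the curve shift with the Gaddum equation.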

P2Y purinoceptor 2 [2] = target: T1, P2Y purinoceptor 2; assay: as §1, with “calcium-mobilization at 10 uM” for “calcium-mobilization”, “assay relative to UTPgammaS” for “assay”; type: functional, cell-based; procedure, shortened: as §2
P2Y purinoceptor 2 [3] = target: T1, P2Y purinoceptor 2; assay: Displacement of (E)-2-((5-(7-Chloro-2-((3-((2-(6-(3-(5,5-difluoro-7,9-dimethyl-5H-5-lambda4,6-lambda4-dipyrrolo[1,2-c:2,1-f ][1,3,2]diazaborinin-3-yl)-propanamido)hexanamido)ethyl)amino)-3-oxopropyl)amino)-4Hbenzo[5,6]cyclohepta[1,2-d]thiazol-4-yl)-2-oxo-4-thioxo-3,4-dihydropyrimidin-1(2H)-yl)methyl)-N-(1H-tetrazol-5-yl)thiazole-4-carboxamide from human N-terminal NLuc-tagged P2Y2R expressed in human 1321N1 cells incubated for 1 hr by furimazine-based NanoBRET assay; type: cell-based
Procedure, shortened: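 Competition binding in 1321N1 cells expressing N-terminal NanoLuc-hP2Y2R. The fluorescent tracer was used at 1 µM (or the bodipy A tracer at 100 nM) against increasing concentrations of unlabeled ligand. After furimazine addition the BRET signal was read and pKi estimated; mean ± SEM of separate experiments.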

P2Y purinoceptor 2 [4] = target: T1, P2Y purinoceptor 2; assay: Binding affinity to recombinant human N-terminal NLuc-tagged P2Y2R expressed in human 1321N1 cells incubated for 1 hr in presence of AR-C118925 by furimazine-based NanoBRET assay; type: cell-based
Procedure, shortened: (§3)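 N-terminally NanoLuc-tagged hP2Y2R was stably expressed in 1321N1 cells. Cells were treated with increasing concentrations of fluorescent conjugate, or a fixed 10 µM for screening, with or without 10 µM AR-C118925 to define nonspecific binding. Furimazine substrate was then added and the BRET signal read. pKd came from saturation binding curves; mean ± SEM of separate experiments.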

P2Y purinoceptor 2 [5] = target: T1, P2Y purinoceptor 2; assay: Binding affinity to recombinant human N-terminal NLuc-tagged P2Y2R expressed in human 1321N1 cells at 10 uM incubated for 1 hr in presence of AR-C118925 by furimazine-based NanoBRET assay; type: cell-based; procedure, shortened: as §3
P2Y purinoceptor 2 [6] = target: T1, P2Y purinoceptor 2; assay: Antagonist activity at human P2Y2R expressed in human 1321N1 cells assessed as inhibition of UTPgammaS-activated calcium-mobilization at 10 uM preincubated for 45 mins measured every 1.52 secs for 200 secs after the addition of UTPgammaS at 15 secs by fluo-4AM-based fluorescence assay; type: functional, cell-based; procedure, shortened: as §2
P2Y purinoceptor 2 [7] = target: T1, P2Y purinoceptor 2; assay: Binding affinity to human P2Y2R expressed in human 1321N1 cells assessed as localized membrane fluorescence at 100 nM after 30 mins by confocal microscopy; type: cell-based
Procedure, shortened: (§4)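 1321N1 astrocytoma cells expressing untagged hP2Y2R were given 100 nM fluorescent ligand and incubated 30 min at 37°C, with or without 10 µM AR-C118925 (1). Single equatorial confocal images were then taken with the fluorescent ligand and/or antagonist still present. Membrane and intracellular fluorescence were examined; images are representative of 4 experiments.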

P2Y purinoceptor 2 [8] = target: T1, P2Y purinoceptor 2; assay: Binding affinity to human P2Y2R expressed in human 1321N1 cells assessed as localized membrane fluorescence at 100 nM after 30 mins in presence of AR-C118925 by confocal microscopy; type: cell-based; procedure, shortened: as §4
[9] = Drug uptake in human 1321N1 cells assessed as intracellular fluorescence at 100 nM after 30 mins by confocal microscopy; type: ADME, cell-based; conditions: 0.5 h, 0.1 µM; procedure, shortened: as §4

T1 sequence (P41231 whole entry): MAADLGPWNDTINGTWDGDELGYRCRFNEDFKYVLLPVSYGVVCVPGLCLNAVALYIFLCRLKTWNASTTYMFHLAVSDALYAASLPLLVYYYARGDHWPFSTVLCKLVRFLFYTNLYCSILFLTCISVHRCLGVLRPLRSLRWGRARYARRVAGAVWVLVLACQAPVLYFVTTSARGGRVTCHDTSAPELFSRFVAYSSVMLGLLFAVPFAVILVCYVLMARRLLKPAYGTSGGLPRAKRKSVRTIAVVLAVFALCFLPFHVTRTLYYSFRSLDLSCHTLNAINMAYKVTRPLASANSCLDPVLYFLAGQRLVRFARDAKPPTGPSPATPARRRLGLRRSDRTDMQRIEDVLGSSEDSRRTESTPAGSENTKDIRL

In the case of COCCNc1nc2c(s1)C=Cc1cc(Cl)ccc1C2c1cn(C)c(=O)[nH]c1=S (stereo in doubt; 21), the pKb (P2Y purinoceptor 2 [1]) is reported as 5.82.

With CCOCCNc1nc2c(s1)C=Cc1cc(Cl)ccc1[C@@H]2c1cn(C)c(=O)[nH]c1=S the pKb (P2Y purinoceptor 2 [1]) was less than 5, the inhibition (P2Y purinoceptor 2 [2]) was less than 50% and the inhibition (P2Y purinoceptor 2 [3]) was “Dose-dependent effect”.

In the case of Cc1ccc2c(c1)C=Cc1cc(C)ccc1C2c1cn(Cc2ccc(C(=O)Nc3nnn[nH]3)o2)c(=O)[nH]c1=S, the inhibition (P2Y purinoceptor 2 [3]) is reported as “Dose-dependent effect”.

In the case of CN1CCN(c2nc3c(s2)C=Cc2cc(Cl)ccc2C3c2cn(C)c(=O)[nH]c2=S)CC1 (configuration not stated), the inhibition (P2Y purinoceptor 2 [2]) is reported as less than 50%.

Work on Cn1cc(C2c3ccc(Cl)cc3C=Cc3sc(NCCOc4ccccc4)nc32)c(=S)[nH]c1=O (configuration not stated) yielded an inhibition (P2Y purinoceptor 2 [2]) of less than 50%.

Compound Cc1cc(C)n2c1C=C1C=CC(CCC(=O)NCCCCCC(=O)NCCNC(=O)CCNc3nc4c(s3)C=Cc3cc(Cl)ccc3C4c3cn(C)c(=O)[nH]c3=S)=[N+]1[B-]2(F)F (configuration not stated) has a pKb (P2Y purinoceptor 2 [1]) of 6.3, a Kd (P2Y purinoceptor 2 [4]) of 2140 nM and a Ki (P2Y purinoceptor 2 [3]) of 398 nM. The inhibition (P2Y purinoceptor 2 [3]) was “Dose-dependent effect” and the Activity (P2Y purinoceptor 2 [5]) was “Active”.

For COCCNc1nc2c(s1)C=Cc1cc(Cl)ccc1C2c1cn(C)c(=O)[nH]c1=S (racemic), the pKb (P2Y purinoceptor 2 [1]) was 6.6.

Cc1ccc2c(c1)C=Cc1cc(C)ccc1C2c1cn(Cc2cc(C(=O)NCCNC(=O)COc3ccc(/C=C/C4=[N+]5C(=Cc6ccc(-c7cccs7)n6[B-]5(F)F)C=C4)cc3)cc(C(=O)Nc3nnn[nH]3)c2)c(=O)[nH]c1=S showed a Kd (P2Y purinoceptor 2 [4]) of 2750 nM.

In the case of Cc1ccc2c(c1)C=Cc1cc(C)ccc1C2c1cn(Cc2nc(C(=O)Nc3nnn[nH]3)cs2)c(=O)[nH]c1=S, the pKb (P2Y purinoceptor 2 [1]) is reported as 7.11, the Ki (P2Y purinoceptor 2 [3]) is reported as 129 nM and the inhibition (P2Y purinoceptor 2 [3]) is reported as “Dose-dependent effect”.

Cc1ccc2c(c1)C=Cc1cc(C)ccc1C2c1cn(Cc2cc(C(=O)NCCOCCOCCNC(=O)COc3ccc(/C=C/C4=[N+]5C(=Cc6ccc(-c7cccs7)n6[B-]5(F)F)C=C4)cc3)cc(C(=O)Nc3nnn[nH]3)c2)c(=O)[nH]c1=S gave a Kd (P2Y purinoceptor 2 [4]) of 759 nM.

For CC(C)OCCNc1nc2c(s1)C=Cc1cc(Cl)ccc1C2c1cn(C)c(=O)[nH]c1=S (configuration not stated), the pKb (P2Y purinoceptor 2 [1]) was 6.49.

For CCOCCNc1nc2c(s1)C=Cc1cc(Cl)ccc1[C@H]2c1cn(C)c(=O)[nH]c1=S, the pKb (P2Y purinoceptor 2 [1]) was 6.74 to 6.78 and the inhibition (P2Y purinoceptor 2 [3]) was “Dose-dependent effect”.

Cn1cc(C2c3ccc(Cl)cc3C=Cc3sc(N)nc32)c(=S)[nH]c1=O (configuration not stated) gave a pKb (P2Y purinoceptor 2 [1]) of 6.56.

For Cn1cc(C2c3ccc(Cl)cc3C=Cc3sc(NCCc4ccccc4)nc32)c(=S)[nH]c1=O (configuration not stated), the inhibition (P2Y purinoceptor 2 [2]) was less than 50%.

Cn1cc(C2c3ccc(Cl)cc3C=Cc3sc(N4CCCCC4)nc32)c(=S)[nH]c1=O (configuration not stated) gave an inhibition (P2Y purinoceptor 2 [2]) of less than 50%.

With O=C(CCCCCNC(=O)COc1ccc(/C=C/C2=[N+]3C(=Cc4ccc(-c5cccs5)n4[B-]3(F)F)C=C2)cc1)NCCNC(=O)CCNc1nc2c(s1)C=Cc1cc(Cl)ccc1C2c1cn(Cc2nc(C(=O)Nc3nnn[nH]3)cs2)c(=O)[nH]c1=S (configuration not stated) the Kd (P2Y purinoceptor 2 [4]) was 129 nM, the pKb (P2Y purinoceptor 2 [6]) was 5.69 and the Activity (P2Y purinoceptor 2 [7]) was “Active”. For the same compound, the Activity (P2Y purinoceptor 2 [8]) was “inactive” and the Drug uptake [9] was “Not Active”.

In the case of O=c1[nH]c(=S)c(C2c3ccccc3CCc3ccccc32)cn1[C@@H]1O[C@H](COP(=O)(O)OP(=O)(O)C(Cl)(Cl)P(=O)(O)O)[C@@H](O)[C@H]1O, the pKb (P2Y purinoceptor 2 [1]) is reported as 6.59, the Ki (P2Y purinoceptor 2 [3]) is reported as 83.2 nM and the inhibition (P2Y purinoceptor 2 [3]) is reported as “Dose-dependent effect”.

O=C(CCNc1nc2c(s1)C=Cc1cc(Cl)ccc1C2c1cn(Cc2nc(C(=O)Nc3nnn[nH]3)cs2)c(=O)[nH]c1=S)NCCNC(=O)COc1ccc(/C=C/C2=[N+]3C(=Cc4ccc(-c5cccs5)n4[B-]3(F)F)C=C2)cc1 (configuration not stated) gave a Kd (P2Y purinoceptor 2 [4]) of 891 nM.

Cc1nc2c(s1)C=Cc1cc(Cl)ccc1C2c1cn(Cc2nc(C(=O)Nc3nnn[nH]3)cs2)c(=O)[nH]c1=S (configuration not stated) showed a pKb (P2Y purinoceptor 2 [1]) of 6.48.

Compound Cc1ccc2c(c1)C=Cc1cc(C)ccc1C2c1cn(Cc2nc(C(=O)O)cs2)c(=O)[nH]c1=S has a pKb (P2Y purinoceptor 2 [1]) of 6.43.

In the case of Cc1cc(C)n2c1C=C1C=CC(CCC(=O)NCCNC(=O)CCNc3nc4c(s3)C=Cc3cc(Cl)ccc3C4c3cn(C)c(=O)[nH]c3=S)=[N+]1[B-]2(F)F (configuration not stated), the Kd (P2Y purinoceptor 2 [4]) is reported as 12300 nM and the Activity (P2Y purinoceptor 2 [5]) is reported as “Active”.

For Cc1ccc2c(c1)C=Cc1cc(C)ccc1C2c1cn(C)c(=O)[nH]c1=S, the inhibition (P2Y purinoceptor 2 [2]) was less than 50%.

Work on Cc1cc(C)n2c1C=C1C=CC(CCC(=O)NCCNC(=O)CCNc3nc4c(s3)C=Cc3cc(Cl)ccc3C4c3cn(Cc4nc(C(=O)Nc5nnn[nH]5)cs4)c(=O)[nH]c3=S)=[N+]1[B-]2(F)F (configuration not stated) yielded a Kd (P2Y purinoceptor 2 [4]) of 89.1 nM.

For COCCNc1nc2c(s1)C=Cc1cc(Cl)ccc1C2c1cn(C)c(=O)[nH]c1=S (stereo in doubt; 20), the pKb (P2Y purinoceptor 2 [1]) was 6.63.

Cn1cc(C2c3ccc(Cl)cc3C=Cc3sc(-c4ccccc4)nc32)c(=S)[nH]c1=O (configuration not stated) gave an inhibition (P2Y purinoceptor 2 [2]) of less than 50%.

With Cn1cc(C2c3ccc(Cl)cc3C=Cc3sc(N4CCOCC4)nc32)c(=S)[nH]c1=O (configuration not stated) the inhibition (P2Y purinoceptor 2 [2]) was less than 50%.

Cn1cc(C2c3ccc(Cl)cc3C=Cc3sc(NCc4ccccc4)nc32)c(=S)[nH]c1=O (configuration not stated) gave an inhibition (P2Y purinoceptor 2 [2]) of less than 50%.

For CCOCCNc1nc2c(s1)C=Cc1cc(Cl)ccc1C2c1cn(C)c(=O)[nH]c1=S (racemic), the pKb (P2Y purinoceptor 2 [1]) was 6.73.

For O=c1ccn([C@@H]2O[C@H](COP(=O)(O)OP(=O)(O)OP(=O)(O)S)[C@@H](O)[C@H]2O)c(=O)[nH]1 (some centres not stated), the Ki (P2Y purinoceptor 2 [3]) was 3470 nM and the inhibition (P2Y purinoceptor 2 [3]) was “Dose-dependent effect”.

For Cc1nc2c(s1)C=Cc1cc(Cl)ccc1C2c1cn(C)c(=O)[nH]c1=S (configuration not stated), the pKb (P2Y purinoceptor 2 [1]) was 5.99, the Ki (P2Y purinoceptor 2 [3]) was 1550 nM and the inhibition (P2Y purinoceptor 2 [3]) was “Dose-dependent effect”.

For Cn1cc(C2c3ccc(Cl)cc3C=Cc3sc(Nc4ccccc4)nc32)c(=S)[nH]c1=O (configuration not stated), the inhibition (P2Y purinoceptor 2 [2]) was less than 50%.

In the case of Cc1cc(C)n2c1C=C1C=CC(CCC(=O)NCCCCCC(=O)NCCOCCOCCNC(=O)CCNc3nc4c(s3)C=Cc3cc(Cl)ccc3C4c3cn(C)c(=O)[nH]c3=S)=[N+]1[B-]2(F)F (configuration not stated), the Kd (P2Y purinoceptor 2 [4]) is reported as 4170 nM and the Activity (P2Y purinoceptor 2 [5]) is reported as “Active”.
